Experiment [1] has as its system L1210. In words: Inhibition of [3H]thymidine uptake in L1210 cells at 10 uM. The experiment is classed as functional. Particulars: Mus musculus. Put shortly:
(§1)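 ³H-thymidine uptake into L1210 leukaemia cells measured by a modified rapid-mixing technique with inhibitor-stop. Values are mean ± SD of three or more separate determinations. IC50 is interpolated from concentration–inhibition curves.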

In experiment [2] the test system is L1210. In words: Inhibition of [3H]thymidine uptake in L1210 cells. The experiment is classed as functional, cell-based. Particulars: Mus musculus. Put shortly: as §1
In experiment [3] the test system is L1210. Briefly: Tested for the reduction in inhibition of [3H]-thymidine uptake in L1210 cells in the presence of 5 mg/mL human AGP; NS, no significant reduction in inhibition by AGP. Type of experiment: functional, cell-based. As to conditions: Mus musculus. Put shortly:
(§2)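 Rapid-mixing, inhibitor-stop ³H-thymidine uptake into L1210 leukaemia cells run with 5 mg/mL human AGP present. Values are mean ± SD of three or more separate determinations. Significance of the difference from inhibition without AGP is taken at p ≤ 0.05.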

In experiment [4] the test system is L1210. In words: Inhibition of [3H]thymidine uptake in L1210 cells at 1 uM. Type of experiment: functional. As to conditions: Mus musculus. In short, it runs like this: as §1
The subject of experiment [5] is L1210. In words: Inhibition of [3H]thymidine uptake in L1210 cells in the presence of 5 mg/mL human AGP at 1 uM. The experiment is classed as functional, Mus musculus. In short, it runs like this: as §2
In experiment [6] the test system is L1210. Briefly: Compound was tested for the inhibition of [3H]thymidine uptake in L1210 cells at 0.1 uM. The experiment is classed as functional. Particulars: Mus musculus. Put shortly:
as §1

Experiment [7] has as its system L1210. In words: Tested for the reduction in inhibition of [3H]thymidine uptake in L1210 cells in the presence of 5 mg/mL human AGP. Type of experiment: functional, Mus musculus. Put shortly:
as §2

Experiment [8] concerns L1210. Briefly: Compound was tested for the inhibition of [3H]thymidine uptake in L1210 cells at 100 uM. The experiment is classed as functional. As to conditions: Mus musculus. Put shortly: as §1
Experiment [9] relates to L1210. In words: Inhibition of [3H]-thymidine uptake in L1210 cells in the presence of 5 mg/mL human AGP at 10 uM. Type of experiment: functional, Mus musculus. In short, it runs like this:
as §2

Experiment [10] concerns L1210. In words: Compound was tested (100 uM) for the inhibition of [3H]thymidine uptake in L1210 cells in the presence of 5 mg/mL human AGP. The experiment is classed as functional, Mus musculus. Put shortly:
as §2

In experiment [11] the test system is L1210. Briefly: Compound was tested for the inhibition of [3H]thymidine uptake in L1210 cells at 3 uM. Type of experiment: functional. As to conditions: Mus musculus. In short, it runs like this:
as §1

Each structure is given as a SMILES string. pIC50: −log10 of the molar value. Active and inactive are the calls of the source. The rule behind the calls is not given here.

`CC(O)CNc1nc(NCc2ccc3c(c2)OCO3)c2nc(NCC(C)O)nc(NCc3ccc4c(c3)OCO4)c2n1` (stereo unspecified) gave an inhibition at 10 µM in the experiment with L1210 [1] of 90%. Further, the pIC50 in the experiment with L1210 [2] was 6.59. Further, the Reduction result in the experiment on L1210 [3] is “No significant reduction in inhibition”. This molecule also gave an inhibition at 1 µM in the experiment with L1210 [4] of 69%. For the same molecule, the Inhibition in the experiment on L1210 [5] was 64%.
As for `COc1ccc(CNc2nc(NCC(C)O)nc3c(NCc4ccc(OC)cc4)nc(NCC(C)O)nc23)cc1` (stereo unspecified), the pIC50 in the experiment on L1210 [2] is 6.15. Besides, the inhibition at 0.1 µM in the experiment on L1210 [6] was found to be 21%. This molecule also returned an inhibition at 1 µM with L1210 [4] of 58%. Further, the Reduction with L1210 [7] is on record as 45%. In the experiment with L1210 [5], the Inhibition is given as 32%.
Consider `CCCOc1nc(N2CCCCC2)c2nc(OCCC)nc(N3CCCCC3)c2n1`, for which, in the experiment with L1210 [1], 10 µM produced 37% inhibition. Further, in the experiment with L1210 [2], the pIC50 was 4.28. In the experiment on L1210 [8], this molecule returned an inhibition at 100 µM of 60%.
In turn, `COc1ccc(CN(C)c2nc(OCCCO)nc3c(N(C)Cc4ccc(OC)cc4)nc(OCCCO)nc23)cc1` had a pIC50 in the experiment on L1210 [2] of 6.66. In addition, 0.1 µM produced 38% inhibition with L1210 [6]. This molecule gave an inhibition at 1 µM with L1210 [4] of 78%. Besides, in the experiment with L1210 [7], the Reduction is on record as 59%. Also, the Inhibition in the experiment on L1210 [5] is 32%.
For the molecule `OCCN(CCO)c1nc(NCc2ccccc2)c2nc(N(CCO)CCO)nc(NCc3ccccc3)c2n1`, the Inhibition is 75% with L1210 [9] and 21% with L1210 [5]. Also, at 10 µM the inhibition in the experiment on L1210 [1] was 91%. In the experiment on L1210 [2], this molecule had a pIC50 of 6.22. This molecule yielded an inhibition at 1 µM with L1210 [4] of 51%. For the same molecule, in the experiment on L1210 [7], the Reduction is 44%.
`CC1(C)OC[C@H](COc2nc(N3CCCCC3)c3nc(OC[C@H]4COC(C)(C)O4)nc(N4CCCCC4)c3n2)O1`: the Inhibition in the experiment with L1210 [9] turned out to be 62%. Further, in the experiment on L1210 [1], the inhibition at 10 µM is 87%. This molecule showed a pIC50 with L1210 [2] of 5.96. The same molecule had an inhibition at 1 µM with L1210 [4] of 47%. In addition, the Reduction in the experiment on L1210 [7] was 29%.
Consider `COCC(COc1nc(N2CCCCC2)c2nc(OCC(COC)OC)nc(N3CCCCC3)c2n1)OC` (stereo unspecified), for which the Inhibition with L1210 [9] amounted to 56%. Moreover, at 10 µM the inhibition in the experiment with L1210 [1] was 87%. Further, the pIC50 with L1210 [2] is 5.73. Further, 1 µM produced 38% inhibition in the experiment on L1210 [4]. Also, the Reduction in the experiment with L1210 [7] turned out to be 36%.
For the molecule `COCC(C)Oc1nc(N2CCCCC2)c2nc(OC(C)COC)nc(N3CCCCC3)c2n1` (stereo unspecified), in the experiment on L1210 [1], the inhibition at 10 µM came out at 62%. For the same molecule, in the experiment on L1210 [8], the inhibition at 100 µM turned out to be 96%.
As for `COc1ccc(CN(C)c2nc(OCCO)nc3c(N(C)Cc4ccc(OC)cc4)nc(OCCO)nc23)cc1`, the negative logarithm of the IC50 (pIC50) with L1210 [2] was 6.37. The same molecule showed an inhibition at 0.1 µM with L1210 [6] of 27%. Besides, the inhibition at 1 µM with L1210 [4] was found to be 74%. Moreover, in the experiment with L1210 [7], the Reduction turned out to be 77%. For the same molecule, the Inhibition with L1210 [5] is given as 17%.
With `c1nc(N2CCCCC2)c2ncnc(N3CCCCC3)c2n1`, the inhibition result in the experiment with L1210 [8] was “inactive”.
As for `OCC(O)COc1nc(N2CCCCC2)c2nc(OCC(O)CO)nc(N3CCCCC3)c2n1` (stereo unspecified), the Inhibition in the experiment on L1210 [9] is given as 34%; in the experiment on L1210 [10], 80%. In the experiment with L1210 [1], this molecule showed an inhibition at 10 µM of 32%. Moreover, the Reduction entry in the experiment with L1210 [3] was “No significant reduction in inhibition”. The inhibition at 100 µM with L1210 [8] is 83%.
Take `COc1ccc(CN(C)c2nc(N(CCO)CCO)nc3c(N(C)Cc4ccc(OC)cc4)nc(N(CCO)CCO)nc23)cc1`: in the experiment with L1210 [2], the pIC50 was 6.08. Further, in the experiment on L1210 [6], the inhibition at 0.1 µM stood at 27%. This molecule displayed an inhibition at 1 µM with L1210 [4] of 71%. Also, the Reduction with L1210 [7] was 46%. Moreover, the Inhibition with L1210 [5] is reported as 40%.
`OCC(O)COc1nc(N2CCCCC2)c2nc(OC[C@H](O)CO)nc(N3CCCCC3)c2n1` (stereo partly specified) came in with an inhibition at 10 µM with L1210 [1] of 32%. For the same molecule, the inhibition at 100 µM in the experiment on L1210 [8] was found to be 87%.
`COc1ccc(CNc2nc(NCCO)nc3c(NCc4ccc(OC)cc4)nc(NCCO)nc23)cc1` gave a pIC50 in the experiment with L1210 [2] of 6.03. The same molecule yielded an inhibition at 0.1 µM in the experiment with L1210 [6] of 10%. In the experiment on L1210 [4], this molecule returned an inhibition at 1 µM of 56%. The Reduction in the experiment on L1210 [7] was determined as 40%. Moreover, the Inhibition in the experiment on L1210 [5] was 35%.
On the same counts, the results for `CC(O)CNc1nc(N(C)Cc2ccccc2)c2nc(NCC(C)O)nc(N(C)Cc3ccccc3)c2n1` (stereo unspecified) are 6.15, 24%, 56%, 77% and 12%.
As to `Clc1nc(Cl)c2nc(Cl)nc(Cl)c2n1`, the inhibition entry in the experiment on L1210 [8] is “inactive”.
As to `OCC(O)CNc1nc(N2CCCCC2)c2nc(NCC(O)CO)nc(N3CCCCC3)c2n1` (stereo unspecified), the Inhibition with L1210 [9] is 20%. Besides, 10 µM produced 55% inhibition in the experiment with L1210 [1]. In the experiment on L1210 [2], this molecule gave a pIC50 of 5.43. In the experiment on L1210 [4], the inhibition at 1 µM was 18%. The Reduction with L1210 [7] worked out at 64%.
On to `CC1(C)OC[C@@H](COc2nc(N3CCCCC3)c3nc(OC[C@@H]4COC(C)(C)O4)nc(N4CCCCC4)c3n2)O1`, for which, in the experiment with L1210 [11], the inhibition at 3 µM amounted to 76%. The inhibition at 10 µM with L1210 [1] came to 100%.
With `OCC(O)COc1nc(N2CCCCC2)c2nc(OC[C@@H](O)CO)nc(N3CCCCC3)c2n1` (stereo partly specified), the Inhibition in the experiment with L1210 [9] is recorded as 29%. This molecule yielded an inhibition at 10 µM in the experiment on L1210 [1] of 37%. In the experiment on L1210 [2], the pIC50 was 5.06. Further, the inhibition at 100 µM in the experiment on L1210 [8] was 91%. For the same molecule, the Reduction in the experiment with L1210 [7] came to 22%.
With `COc1ccc(CNc2nc(NCCO)nc3c(NCc4ccc(OC)c(OC)c4)nc(NCCO)nc23)cc1OC`, in the experiment with L1210 [2], the pIC50 was 6.30. The molecule also displayed an inhibition at 0.1 µM in the experiment with L1210 [6] of 29%. The same molecule returned an inhibition at 1 µM in the experiment with L1210 [4] of 62%. Moreover, the Reduction with L1210 [7] was 23%. Also, the Inhibition in the experiment on L1210 [5] turned out to be 44%.
With `COc1ccc(CNc2nc(NCC(C)O)nc3c(NCc4ccc(OC)c(OC)c4)nc(NCC(C)O)nc23)cc1OC` (stereo unspecified), the pIC50 in the experiment with L1210 [2] is 6.40. The molecule further yielded an inhibition at 0.1 µM in the experiment on L1210 [6] of 38%. 1 µM produced 83% inhibition with L1210 [4]. Also, the Reduction in the experiment with L1210 [7] was 12%. In addition, the Inhibition with L1210 [5] came out at 73%.
In the case of `COc1ccc(CNc2nc(OCCO)nc3c(NCc4ccc(OC)cc4)nc(OCCO)nc23)cc1`, the inhibition at 10 µM in the experiment with L1210 [1] stood at 88%. Further, in the experiment with L1210 [2], the pIC50 was 6.17. In the experiment on L1210 [3], the Reduction entry is “No significant reduction in inhibition”. The same molecule came in with an inhibition at 1 µM in the experiment with L1210 [4] of 40%.

For orientation: inhibition means how much of the control response was suppressed. By pIC50 is commonly meant −log10 of the IC50, conventionally taken in molar units. For orientation: Inhibition means the change of the read-out against control, counted positive when it falls.

These data come from ChEMBL document CHEMBL1138764, “Resistance-modifying agents. 11.(1) Pyrimido[5,4-d]pyrimidine modulators of antitumor drug activity. Synthesis and structure-activity relationships for nucleoside transport inhibition and binding to alpha1-acid glycoprotein” (J Med Chem, 2004).
